Each structure is given as a SMILES string. Active and inactive are the calls of the source. The rule behind the calls is not given here.

Series [1] concerns Liver. Kind of series: Biodistribution in NMRI mouse liver at 37 MBq/mL, iv after 60 mins postinjection assessed per gram of tissue by gamma counting. The series is classed as ADME, organism-based. The settings on record: in vivo, 1 h. In a few lines: (§1)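 Normal mice given the 11C tracer i.v.; killed by decapitation at 2 or 60 min p.i. (n = 4 per time point). Blood collected in tared tube and weighed; organs dissected and weighed, then gamma-counted. Counts background-corrected and expressed as %ID per organ or %ID/g tissue.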

Series [2] in a line: Biodistribution in NMRI mouse urine at 37 MBq/mL, iv after 60 mins postinjection by gamma counting. The series is classed as ADME, organism-based. The settings on record: in vivo, 1 h. In a few lines: as §1
For series [3], the system named is Blood. Kind of series: Blood clearance in NMRI mouse assessed ratio of %ID in blood after 2 mins to %ID in blood after 60 mins at 37 MBq/mL, iv. The series is classed as ADME, tissue-based. Put shortly:
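Normal mice given i.v. 11C tracer; blood collected at 2 and 60 min p.i. (n = 4 per time point), weighed and gamma-counted. Clearance expressed as the ratio of %ID/g blood at 2 min to %ID/g blood at 60 min.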

The nature of series [4]: Biodistribution in NMRI mouse cerebrum at 37 MBq/mL, iv after 60 mins postinjection by gamma counting. The series is classed as ADME, organism-based. The settings on record: in vivo, 1 h. In a few lines:
as §1

Series [5] relates to Cerebellum. Put plainly: Biodistribution in NMRI mouse cerebellum at 37 MBq/mL, iv after 60 mins postinjection by gamma counting. The series is classed as ADME, organism-based. The settings on record: in vivo, 1 h. In a few lines:
as §1

Series [6] relates to Kidney. Put plainly: Biodistribution in NMRI mouse kidney at 37 MBq/mL, iv after 60 mins postinjection assessed per gram of tissue by gamma counting. The class given is ADME, organism-based. The settings on record: in vivo, 1 h. Put shortly:
as §1

A short description of series [7]: Partition coefficient, log P in Octanol and 0.025 M phosphate buffer at pH7.4 by gamma counter. The class given is physicochemical. The settings on record: octanol/0.025 M phosphate buffer, pH 7.4. Put shortly:
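HPLC-purified 11C tracer added to 1-octanol and 2 ml 0.025 M phosphate buffer pH 7.4. Vortexed 3 min at room temperature, centrifuged 2700 g for 10 min. Aliquots of each phase weighed and gamma-counted; P = (cpm/ml octanol)/(cpm/ml buffer). Triplicate.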

A short description of series [8]: Biodistribution in NMRI mouse cerebrum at 37 MBq/mL, iv after 60 mins postinjection assessed per gram of tissue by gamma counting. The series is classed as ADME, organism-based. The settings on record: in vivo, 1 h. In a few lines:
as §1

The subject of series [9] is Blood. Kind of series: Biodistribution in NMRI mouse blood at 37 MBq/mL, iv after 60 mins postinjection by gamma counting. The series is classed as ADME, organism-based. The settings on record: in vivo, 1 h. In a few lines: as §1
Series [10] has as its system Liver. Kind of series: Biodistribution in NMRI mouse liver at 37 MBq/mL, iv after 2 mins postinjection by gamma counting. The series is classed as ADME, organism-based. The settings on record: in vivo. In a few lines: as §1
Series [11] relates to Cerebellum. Kind of series: Biodistribution in NMRI mouse cerebellum at 37 MBq/mL, iv after 2 mins postinjection assessed per gram of tissue by gamma counting. The series is classed as ADME, organism-based. The settings on record: in vivo. Put shortly: as §1
The test system of series [12] is Liver. Put plainly: Biodistribution in NMRI mouse liver at 37 MBq/mL, iv after 60 mins postinjection by gamma counting. The class given is ADME, organism-based. The settings on record: in vivo, 1 h. Put shortly: as §1
The test system of series [13] is Kidney. Kind of series: Biodistribution in NMRI mouse kidney at 37 MBq/mL, iv after 60 mins postinjection by gamma counting. The settings on record: in vivo, 1 h. The series is classed as ADME, organism-based. In a few lines:
as §1

Series [14] concerns Intestine. Kind of series: Biodistribution in NMRI mouse intestine at 37 MBq/mL, iv after 60 mins postinjection by gamma counting. The class given is ADME, organism-based. The settings on record: in vivo, 1 h. Put shortly: as §1
Series [15] relates to Intestine. Put plainly: Biodistribution in NMRI mouse intestine at 37 MBq/mL, iv after 2 mins postinjection by gamma counting. The settings on record: in vivo. The series is classed as ADME, organism-based. In a few lines: as §1
Series [16] relates to Cerebellum. Put plainly: Biodistribution in NMRI mouse cerebellum at 37 MBq/mL, iv after 60 mins postinjection assessed per gram of tissue by gamma counting. The settings on record: in vivo, 1 h. The series is classed as ADME, organism-based. In a few lines: as §1
The test system of series [17] is Blood. Kind of series: Biodistribution in NMRI mouse blood at 37 MBq/mL, iv after 60 mins postinjection assessed per gram of tissue by gamma counting. The class given is ADME, organism-based. The settings on record: in vivo, 1 h. Put shortly: as §1
Series [18] has as its system Blood. Kind of series: Biodistribution in NMRI mouse blood at 37 MBq/mL, iv after 2 mins postinjection assessed per gram of tissue by gamma counting. The series is classed as ADME, organism-based. The settings on record: in vivo. In a few lines: as §1
In series [19] the test system is Kidney. Kind of series: Biodistribution in NMRI mouse kidney at 37 MBq/mL, iv after 2 mins postinjection assessed per gram of tissue by gamma counting. The class given is ADME, organism-based. The settings on record: in vivo. Put shortly: as §1
A short description of series [20]: Biodistribution in NMRI mouse urine at 37 MBq/mL, iv after 2 mins postinjection by gamma counting. The class given is ADME, organism-based. The settings on record: in vivo. Put shortly:
as §1

Series [21] concerns Cerebellum. Put plainly: Biodistribution in NMRI mouse cerebellum at 37 MBq/mL, iv after 2 mins postinjection by gamma counting. The series is classed as ADME, organism-based. The settings on record: in vivo. In a few lines:
as §1

The subject of series [22] is Blood. Put plainly: Biodistribution in NMRI mouse blood at 37 MBq/mL, iv after 2 mins postinjection by gamma counting. The settings on record: in vivo. The class given is ADME, organism-based. In a few lines:
as §1

In series [23] the test system is Liver. Kind of series: Biodistribution in NMRI mouse liver at 37 MBq/mL, iv after 2 mins postinjection assessed per gram of tissue by gamma counting. The series is classed as ADME, organism-based. The settings on record: in vivo. Put shortly: as §1
The nature of series [24]: Biodistribution in NMRI mouse cerebrum at 37 MBq/mL, iv after 2 mins postinjection assessed per gram of tissue by gamma counting. The series is classed as ADME, organism-based. The settings on record: in vivo. Put shortly:
as §1

Series [25] is described as follows: Biodistribution in NMRI mouse cerebrum at 37 MBq/mL, iv after 2 mins postinjection by gamma counting. The series is classed as ADME, organism-based. The settings on record: in vivo. Put shortly:
as §1

For series [26], the system named is Kidney. Put plainly: Biodistribution in NMRI mouse kidney at 37 MBq/mL, iv after 2 mins postinjection by gamma counting. The class given is ADME, organism-based. The settings on record: in vivo. In a few lines:
as §1

Series [27] has as its target T1, Amyloid-beta precursor protein (Homo sapiens, UniProt P05067). Put plainly: Binding affinity to beta-amyloid plaques in subiculum of transgenic mouse overexpressing human APP at 1 uM by fluorescence microscopy. The series is classed as tissue-based. Put shortly:
(§2)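 Paraffin 8 µm sagittal sections of transgenic APP (London mutation) mouse brain or post-mortem human AD brain; xylol and graded-ethanol deparaffinization, then 1 h incubation with cold compound; tap-water rinse, Mowiol-DABCO mounting. Fluorescence microscopy with UV filter set (excitation 355–425 nm, emission 470 nm longpass). Neighbouring sections immunostained with pan Aβ or AβN25 antibody to check co-localization.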

Series [28] deals with T1, Amyloid-beta precursor protein. Put plainly: Binding affinity to fibrillar beta-amyloid plaques in cortex of patient with Alzheimer's disease at 1 uM by fluorescence microscopy. Put shortly:
as §2

Series [29] shares this target. Kind of series: Displacement of [125I]IMPY from beta-amyloid plaques in brain homogenate of patient with Alzheimer's disease by gamma counting. The class given is tissue-based. In a few lines: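 Gray-matter homogenates of post-mortem AD cortex in PBS pH 7.4, about 100 mg wet tissue/ml. Incubated 2 h at 37 °C, then GF/B vacuum filtration, two PBS washes, gamma counting. Ki from non-linear regression using Ki = IC50/(1+L/Kd).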
(Loss of bound radioactivity is the signal in a displacement assay; it reports binding, not function.)

For series [30] the target is unchanged. Put plainly: Binding affinity to beta-amyloid plaques in cortex of patient with Alzheimer's disease at 1 uM by fluorescence microscopy. Put shortly:
as §2

T1 sequence (P05067 whole entry): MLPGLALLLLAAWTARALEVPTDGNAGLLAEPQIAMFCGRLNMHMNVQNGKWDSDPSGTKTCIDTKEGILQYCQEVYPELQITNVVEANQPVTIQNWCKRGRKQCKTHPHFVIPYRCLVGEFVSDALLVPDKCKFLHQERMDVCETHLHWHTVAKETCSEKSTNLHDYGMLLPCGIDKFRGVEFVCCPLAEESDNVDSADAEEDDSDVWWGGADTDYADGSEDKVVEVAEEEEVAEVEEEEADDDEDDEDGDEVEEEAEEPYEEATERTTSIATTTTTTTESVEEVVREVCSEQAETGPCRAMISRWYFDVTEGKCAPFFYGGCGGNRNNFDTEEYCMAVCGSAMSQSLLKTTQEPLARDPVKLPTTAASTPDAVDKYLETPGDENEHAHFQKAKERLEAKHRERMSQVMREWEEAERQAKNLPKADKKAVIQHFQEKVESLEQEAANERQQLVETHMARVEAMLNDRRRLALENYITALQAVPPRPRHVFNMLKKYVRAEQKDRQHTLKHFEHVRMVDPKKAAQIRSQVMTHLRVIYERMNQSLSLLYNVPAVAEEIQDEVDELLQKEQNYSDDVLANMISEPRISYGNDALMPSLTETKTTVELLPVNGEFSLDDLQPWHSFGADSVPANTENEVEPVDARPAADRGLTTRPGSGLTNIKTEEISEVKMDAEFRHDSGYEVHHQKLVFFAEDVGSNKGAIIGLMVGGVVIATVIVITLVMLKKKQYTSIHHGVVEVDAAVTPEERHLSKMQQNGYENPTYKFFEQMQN

Usually logD stands for lipophilicity at a set pH, counting ionised and neutral species. A low value points to a more hydrophilic compound. With `[11CH3]Nc1ccc(-c2nc3cccc(O)c3s2)cc1`, the Drug uptake is given as 4 % ID/g in [1]; 24.8 %ID in [2]; 0.05 %ID in [4]; 0.01 %ID in series [5]; 4.8 % ID/g in series [6]; 0.16 % ID/g in series [8]. The Drug uptake is 1.2 %ID in series [9]; 27.8 %ID in series [10]; 2.8 % ID/g in series [11]; 7.1 %ID in series [12]; 2.5 %ID in series [13]; 54.7 %ID in [14]. The Drug uptake in [15] stood at 9.4 %ID; in series [16], 0.1 % ID/g; in series [17] it was 0.57 % ID/g; in [18], 4.6 % ID/g; in series [19], 16.9 % ID/g; in series [20], 0.58 %ID. Besides, the Drug uptake came out at 0.22 %ID in series [21]; 9.8 %ID in [22]; 14.5 % ID/g in [23]; 2.6 % ID/g in series [24]; 0.83 %ID in series [25]; 9 %ID in series [26]. Also, the Ratio in series [3] turned out to be 12. In addition, the pH-dependent lipophilicity (logD) in series [7] was 2.45.
For the compound `CNc1ccc(-c2nc3ccc(O)cc3s2)cc1` [PITTSBURGH COMPOUND B UNLABELLED], the Drug uptake in [1] came out at 5 % ID/g; in series [2] it was 24.4 %ID; in series [4], 0.2 %ID; in series [5], 0 %ID; in series [6], 9.1 % ID/g; in series [8], 0.6 % ID/g. In addition, the Drug uptake in series [9] turned out to be 2.7 %ID; in series [10], 15.6 %ID; in series [11], 1.6 % ID/g; in [12] it was 9.8 %ID; in series [13], 4.8 %ID; in [14], 42.5 %ID. Moreover, the Drug uptake in series [15] was 12 %ID; in series [16], 0.3 % ID/g; in [17] it was 1.1 % ID/g; in series [18] it was 3.1 % ID/g; in series [19], 19.9 % ID/g; in series [20], 0.2 %ID. Besides, the Drug uptake in [21] is on record as 0.2 %ID; in series [22], 7.9 %ID; in series [23], 7.9 % ID/g; in series [24], 3.6 % ID/g; in series [25], 1.1 %ID; in series [26], 10.3 %ID.
For orientation: Ki means the dissociation constant of the complex between target and ligand, obtained from inhibition or displacement. The low end stands for tighter binding, the high end for weaker binding. On to `CNc1ccc(-c2nc3c(O)cccc3s2)cc1`, for which the result in [27], in [28] and in series [30] was Active. For the same compound, the Ki in series [29] turned out to be 18.8 nM.

The values are drawn from ChEMBL document CHEMBL1137725, “11C-labelled PIB analogues as potential tracer agents for in vivo imaging of amyloid beta in Alzheimer's disease” (Eur J Med Chem, 2009).
